# Experimental data published in ChEMBL document CHEMBL4732167, “Structure based design, synthesis, and biological evaluation of imidazole derivatives targeting dihydropteroate synthase enzyme” (Bioorg Med Chem Lett, 2021).
# System: Staphylococcus aureus
# Test: Antibacterial activity against Staphylococcus aureus MTCC 96 assessed as bacterial growth inhibition
# Format: functional
# Conditions: not given
row,Compound,MIC
1,COc1ccc(-n2c(SCC(=O)Nc3ccc(OC(=O)c4cccs4)cc3)nc(C)c2C(C)=O)cc1,25 µg/mL
2,CC(=O)c1c(C)nc(SCC(=O)Nc2ccc(OC(=O)c3ccco3)cc2)n1-c1ccc(Br)cc1,100 µg/mL

# System: Escherichia coli
# Test: Antibacterial activity against Escherichia coli MTCC 443 assessed as bacterial growth inhibition
# Format: functional
# Conditions: not given
row,Compound,MIC
1,COc1ccc(-n2c(SCC(=O)Nc3ccc(OC(=O)c4cccs4)cc3)nc(C)c2C(C)=O)cc1,12.5 µg/mL
2,CC(=O)c1c(C)nc(SCC(=O)Nc2ccc(OC(=O)c3ccco3)cc2)n1-c1ccc(Br)cc1,100 µg/mL

# System: Pseudomonas aeruginosa
# Test: Antibacterial activity against Pseudomonas aeruginosa MTCC 1688 assessed as bacterial growth inhibition
# Format: functional
# Conditions: not given
row,Compound,MIC
1,COc1ccc(-n2c(SCC(=O)Nc3ccc(OC(=O)c4cccs4)cc3)nc(C)c2C(C)=O)cc1,12.5 µg/mL
2,CC(=O)c1c(C)nc(SCC(=O)Nc2ccc(OC(=O)c3ccco3)cc2)n1-c1ccc(Br)cc1,250 µg/mL

# System: Aspergillus niger
# Test: Antifungal activity against Aspergillus niger MTCC 282 assessed as fungal growth inhibition
# Format: functional
# Conditions: not given
row,Compound,MFC
1,COc1ccc(-n2c(SCC(=O)Nc3ccc(OC(=O)c4cccs4)cc3)nc(C)c2C(C)=O)cc1,500 µg/mL
2,CC(=O)c1c(C)nc(SCC(=O)Nc2ccc(OC(=O)c3ccco3)cc2)n1-c1ccc(Br)cc1,500 µg/mL

# System: Candida albicans
# Test: Antifungal activity against Candida albicans MTCC 227 assessed as fungal growth inhibition
# Format: functional
# Conditions: not given
row,Compound,MFC
1,COc1ccc(-n2c(SCC(=O)Nc3ccc(OC(=O)c4cccs4)cc3)nc(C)c2C(C)=O)cc1,1000 µg/mL
2,CC(=O)c1c(C)nc(SCC(=O)Nc2ccc(OC(=O)c3ccco3)cc2)n1-c1ccc(Br)cc1,1000 µg/mL

# System: Streptococcus pyogenes
# Test: Antibacterial activity against Streptococcus pyogenes MTCC 442 assessed as bacterial growth inhibition
# Format: functional
# Conditions: not given
row,Compound,MIC
1,COc1ccc(-n2c(SCC(=O)Nc3ccc(OC(=O)c4cccs4)cc3)nc(C)c2C(C)=O)cc1,50 µg/mL
2,CC(=O)c1c(C)nc(SCC(=O)Nc2ccc(OC(=O)c3ccco3)cc2)n1-c1ccc(Br)cc1,250 µg/mL

# System: Aspergillus clavatus
# Test: Antifungal activity against Aspergillus clavatus MTCC 1323 assessed as fungal growth inhibition
# Format: functional
# Conditions: not given
row,Compound,MFC
1,COc1ccc(-n2c(SCC(=O)Nc3ccc(OC(=O)c4cccs4)cc3)nc(C)c2C(C)=O)cc1,500 µg/mL
2,CC(=O)c1c(C)nc(SCC(=O)Nc2ccc(OC(=O)c3ccco3)cc2)n1-c1ccc(Br)cc1,500 µg/mL

# System: Mycobacterium tuberculosis
# Test: Antibacterial activity against Mycobacterium tuberculosis H37Rv assessed as bacterial growth inhibition
# Format: functional
# Conditions: not given
row,Compound,MIC
1,COc1ccc(-n2c(SCC(=O)Nc3ccc(OC(=O)c4cccs4)cc3)nc(C)c2C(C)=O)cc1,25 µg/mL
2,CC(=O)c1c(C)nc(SCC(=O)Nc2ccc(OC(=O)c3ccco3)cc2)n1-c1ccc(Br)cc1,25 µg/mL

# System: Plasmodium falciparum
# Test: Antimalarial activity against Plasmodium falciparum assessed as parasite growth inhibition
# Format: functional, organism-based
# Conditions: not given
row,Compound,IC50
1,COc1ccc(-n2c(SCC(=O)Nc3ccc(OC(=O)c4cccs4)cc3)nc(C)c2C(C)=O)cc1,0.45 µg/mL
2,CC(=O)c1c(C)nc(SCC(=O)Nc2ccc(OC(=O)c3ccco3)cc2)n1-c1ccc(Br)cc1,1.18 µg/mL

# System: Bacteria
# Test: Antibacterial activity against ESBL-producing bacteria assessed as bacterial growth inhibition
# Format: functional
# Conditions: not given
# Procedure, shortened: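 Values are minimum inhibitory concentrations (MIC) in µg/mL, determined at an outside microbiology laboratory.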
row,Compound,MIC
1,COc1ccc(-n2c(SCC(=O)Nc3ccc(OC(=O)c4cccs4)cc3)nc(C)c2C(C)=O)cc1,62.5 µg/mL
2,CC(=O)c1c(C)nc(SCC(=O)Nc2ccc(OC(=O)c3ccco3)cc2)n1-c1ccc(Br)cc1,250 µg/mL

# System: Enterococcus
# Test: Antibacterial activity against vancomycin-resistant Enterococcus assessed as inhibition of bacterial growth
# Format: functional
# Conditions: not given
# Procedure, shortened: (§1)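 Growth inhibition of the drug-resistant strain was read out as the minimum inhibitory concentration (MIC), reported in µg/mL. The same protocol was also run on an ESBL strain.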
row,Compound,MIC
1,COc1ccc(-n2c(SCC(=O)Nc3ccc(OC(=O)c4cccs4)cc3)nc(C)c2C(C)=O)cc1,100 µg/mL
2,CC(=O)c1c(C)nc(SCC(=O)Nc2ccc(OC(=O)c3ccco3)cc2)n1-c1ccc(Br)cc1,250 µg/mL

# System: Staphylococcus aureus
# Test: Antibacterial activity against methicillin-resistant Staphylococcus aureus assessed as inhibition of bacterial growth
# Format: functional
# Conditions: not given
# Procedure, shortened: as §1
row,Compound,MIC
1,COc1ccc(-n2c(SCC(=O)Nc3ccc(OC(=O)c4cccs4)cc3)nc(C)c2C(C)=O)cc1,100 µg/mL
2,CC(=O)c1c(C)nc(SCC(=O)Nc2ccc(OC(=O)c3ccco3)cc2)n1-c1ccc(Br)cc1,100 µg/mL

# System: not listed separately
# Test: Antioxidant activity assessed as DPPH radical scavenging activity at 25 ug/ml (reference value: 22 to 40.2 %)
# Format: functional
# Conditions: dose 25.0 µg/ml
# Procedure, shortened: (§2)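 DPPH radical scavenging was measured at 0, 25, 50, 75 and 100 µg/ml of each compound. Ascorbic acid was the reference.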
row,Compound,Activity
1,COc1ccc(-n2c(SCC(=O)Nc3ccc(OC(=O)c4cccs4)cc3)nc(C)c2C(C)=O)cc1,46.8%
2,CC(=O)c1c(C)nc(SCC(=O)Nc2ccc(OC(=O)c3ccco3)cc2)n1-c1ccc(Br)cc1,43.2%

# System: not listed separately
# Test: Antioxidant activity assessed as DPPH radical scavenging activity at 50 ug/ml (reference value: 22 to 40.2 %)
# Format: functional
# Conditions: dose 50.0 µg/ml
# Procedure, shortened: as §2
row,Compound,Activity
1,COc1ccc(-n2c(SCC(=O)Nc3ccc(OC(=O)c4cccs4)cc3)nc(C)c2C(C)=O)cc1,56.1%
2,CC(=O)c1c(C)nc(SCC(=O)Nc2ccc(OC(=O)c3ccco3)cc2)n1-c1ccc(Br)cc1,57.1%

# System: not listed separately
# Test: Antioxidant activity assessed as DPPH radical scavenging activity at 75 ug/ml (reference value: 22 to 40.2 %)
# Format: functional
# Conditions: dose 75.0 µg/ml
# Procedure, shortened: as §2
row,Compound,Activity
1,COc1ccc(-n2c(SCC(=O)Nc3ccc(OC(=O)c4cccs4)cc3)nc(C)c2C(C)=O)cc1,68.1%
2,CC(=O)c1c(C)nc(SCC(=O)Nc2ccc(OC(=O)c3ccco3)cc2)n1-c1ccc(Br)cc1,64.8%

# System: not listed separately
# Test: Antioxidant activity assessed as DPPH radical scavenging activity at 100 ug/ml (reference value: 22 to 40.2 %)
# Format: functional
# Conditions: dose 100.0 µg/ml
# Procedure, shortened: as §2
row,Compound,Activity
1,COc1ccc(-n2c(SCC(=O)Nc3ccc(OC(=O)c4cccs4)cc3)nc(C)c2C(C)=O)cc1,81.6%
2,CC(=O)c1c(C)nc(SCC(=O)Nc2ccc(OC(=O)c3ccco3)cc2)n1-c1ccc(Br)cc1,88.7%

# System: not listed separately
# Test: Antioxidant activity assessed as nitric oxide radical scavenging activity at 25 ug/ml (reference value: 25.8 to 41.6 %)
# Format: functional
# Conditions: dose 25.0 µg/ml
# Procedure, shortened: (§3)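 Nitric oxide radical scavenging was tested at 0, 25, 50, 75 and 100 µg/ml of compound.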
row,Compound,Activity
1,COc1ccc(-n2c(SCC(=O)Nc3ccc(OC(=O)c4cccs4)cc3)nc(C)c2C(C)=O)cc1,42.3%
2,CC(=O)c1c(C)nc(SCC(=O)Nc2ccc(OC(=O)c3ccco3)cc2)n1-c1ccc(Br)cc1,49.3%

# System: not listed separately
# Test: Antioxidant activity assessed as nitric oxide radical scavenging activity at 50 ug/ml (reference value: 25.8 to 41.6 %)
# Format: functional
# Conditions: dose 50.0 µg/ml
# Procedure, shortened: as §3
row,Compound,Activity
1,COc1ccc(-n2c(SCC(=O)Nc3ccc(OC(=O)c4cccs4)cc3)nc(C)c2C(C)=O)cc1,69.1%
2,CC(=O)c1c(C)nc(SCC(=O)Nc2ccc(OC(=O)c3ccco3)cc2)n1-c1ccc(Br)cc1,65.3%

# System: not listed separately
# Test: Antioxidant activity assessed as nitric oxide radical scavenging activity at 75 ug/ml (reference value: 25.8 to 41.6 %)
# Format: functional
# Conditions: dose 75.0 µg/ml
# Procedure, shortened: as §3
row,Compound,Activity
1,COc1ccc(-n2c(SCC(=O)Nc3ccc(OC(=O)c4cccs4)cc3)nc(C)c2C(C)=O)cc1,76.8%
2,CC(=O)c1c(C)nc(SCC(=O)Nc2ccc(OC(=O)c3ccco3)cc2)n1-c1ccc(Br)cc1,75.8%

# System: not listed separately
# Test: Antioxidant activity assessed as nitric oxide radical scavenging activity at 100 ug/ml (reference value: 25.8 to 41.6 %)
# Format: functional
# Conditions: dose 100.0 µg/ml
# Procedure, shortened: as §3
row,Compound,Activity
1,COc1ccc(-n2c(SCC(=O)Nc3ccc(OC(=O)c4cccs4)cc3)nc(C)c2C(C)=O)cc1,81.7%
2,CC(=O)c1c(C)nc(SCC(=O)Nc2ccc(OC(=O)c3ccco3)cc2)n1-c1ccc(Br)cc1,86.7%

# System: not listed separately
# Test: Antioxidant activity assessed as hydrogen peroxide radical scavenging activity at 25 ug/ml (reference value: 23.6 to 43.1 %)
# Format: functional
# Conditions: dose 25.0 µg/ml
# Procedure, shortened: (§4)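 Hydrogen peroxide scavenging was measured across a compound series of 0, 25, 50, 75 and 100 µg/ml.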
row,Compound,Activity
1,COc1ccc(-n2c(SCC(=O)Nc3ccc(OC(=O)c4cccs4)cc3)nc(C)c2C(C)=O)cc1,39.4%
2,CC(=O)c1c(C)nc(SCC(=O)Nc2ccc(OC(=O)c3ccco3)cc2)n1-c1ccc(Br)cc1,51.7%

# System: not listed separately
# Test: Antioxidant activity assessed as hydrogen peroxide radical scavenging activity at 50 ug/ml (reference value: 23.6 to 43.1 %)
# Format: functional
# Conditions: dose 50.0 µg/ml
# Procedure, shortened: as §4
row,Compound,Activity
1,COc1ccc(-n2c(SCC(=O)Nc3ccc(OC(=O)c4cccs4)cc3)nc(C)c2C(C)=O)cc1,61%
2,CC(=O)c1c(C)nc(SCC(=O)Nc2ccc(OC(=O)c3ccco3)cc2)n1-c1ccc(Br)cc1,68.7%

# System: not listed separately
# Test: Antioxidant activity assessed as hydrogen peroxide radical scavenging activity at 75 ug/ml (reference value: 23.6 to 43.1 %)
# Format: functional
# Conditions: dose 75.0 µg/ml
# Procedure, shortened: as §4
row,Compound,Activity
1,COc1ccc(-n2c(SCC(=O)Nc3ccc(OC(=O)c4cccs4)cc3)nc(C)c2C(C)=O)cc1,76.4%
2,CC(=O)c1c(C)nc(SCC(=O)Nc2ccc(OC(=O)c3ccco3)cc2)n1-c1ccc(Br)cc1,79%

# System: not listed separately
# Test: Antioxidant activity assessed as hydrogen peroxide radical scavenging activity at 100 ug/ml (reference value: 23.6 to 43.1 %)
# Format: functional
# Conditions: dose 100.0 µg/ml
# Procedure, shortened: as §4
row,Compound,Activity
1,COc1ccc(-n2c(SCC(=O)Nc3ccc(OC(=O)c4cccs4)cc3)nc(C)c2C(C)=O)cc1,82.3%
2,CC(=O)c1c(C)nc(SCC(=O)Nc2ccc(OC(=O)c3ccco3)cc2)n1-c1ccc(Br)cc1,86.5%
